Assay results as given in PMC2652879 (Clinical cancer research : an official journal of the …, 2008).

Legend:
[1] = Plasma pharmacokinetics of AG014447; type: in vivo, human; conditions: for effect of TMZ on pharmacokinetics (interaction): after a single dose or multiple doses
[2] = AG014447 concentration in tumour biopsy homogenates; type: in vivo, human; conditions: samples taken 5 hours (24 hr in 3 patients) after administration
[3] = test system: DNA strand breaks in PBLs; assay: Alkaline Comet assay for DNA strand breaks in PBLs of patients; type: in vivo, human
Procedure, shortened: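 Alkaline Comet assay (modified Olive method) on peripheral blood mononuclear cells, with slides stained with SYBR gold. Blood was sampled in cycle 1 before, 4 h and 24 h after temozolomide, following a daily 30 min IV infusion of test compound. For each sample, 50 cells from two slides were scored for % tail DNA and Olive tail moment, and means were taken. Readings were averaged by dose cohort (up to 6 patients).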

PARP [4] = conditions: most efficacious dose of AG014699 combined with TMZ; cited from earlier work
PARP [5] = target: T1, PARP (Homo sapiens, UniProt P09874); assay: PARP activity immunoassay in paired tumour biopsies of melanoma patients; type: in vivo
T1 sequence (P09874 whole entry): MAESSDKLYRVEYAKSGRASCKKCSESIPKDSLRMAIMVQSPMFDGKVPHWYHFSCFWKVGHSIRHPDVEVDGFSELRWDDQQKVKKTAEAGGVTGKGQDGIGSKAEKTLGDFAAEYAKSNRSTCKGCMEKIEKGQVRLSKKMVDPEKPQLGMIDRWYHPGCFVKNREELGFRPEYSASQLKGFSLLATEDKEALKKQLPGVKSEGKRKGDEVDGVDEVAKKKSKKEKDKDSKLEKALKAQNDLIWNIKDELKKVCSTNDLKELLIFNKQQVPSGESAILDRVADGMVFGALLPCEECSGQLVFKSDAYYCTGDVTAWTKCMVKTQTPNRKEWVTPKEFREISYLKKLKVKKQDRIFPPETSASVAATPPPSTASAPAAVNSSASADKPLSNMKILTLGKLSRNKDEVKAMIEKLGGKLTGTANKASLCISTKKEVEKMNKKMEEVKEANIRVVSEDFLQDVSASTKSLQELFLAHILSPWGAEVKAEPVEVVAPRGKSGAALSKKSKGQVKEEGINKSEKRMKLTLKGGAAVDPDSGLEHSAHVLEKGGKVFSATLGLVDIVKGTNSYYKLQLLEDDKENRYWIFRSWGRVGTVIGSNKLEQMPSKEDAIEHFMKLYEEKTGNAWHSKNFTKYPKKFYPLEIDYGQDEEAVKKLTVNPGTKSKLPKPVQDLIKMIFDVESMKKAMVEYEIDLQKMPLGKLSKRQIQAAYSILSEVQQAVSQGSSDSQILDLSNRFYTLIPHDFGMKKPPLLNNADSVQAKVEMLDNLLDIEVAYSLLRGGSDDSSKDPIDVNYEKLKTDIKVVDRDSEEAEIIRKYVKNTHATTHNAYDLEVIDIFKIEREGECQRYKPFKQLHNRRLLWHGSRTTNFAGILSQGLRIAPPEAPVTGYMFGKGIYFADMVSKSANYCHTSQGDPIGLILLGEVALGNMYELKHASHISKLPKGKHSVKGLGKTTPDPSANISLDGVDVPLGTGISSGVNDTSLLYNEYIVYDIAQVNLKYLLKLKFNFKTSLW
Procedure, shortened: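 Chemonaive melanoma patients (part 2) received PARP inhibitor at PID with temozolomide escalated to at most 200 mg/m2; one extra level used 18 mg/m2 inhibitor plus 200 mg/m2 temozolomide. Paired biopsies were taken at baseline and after the first inhibitor dose (4, 5 or 24 h stated). PAR formation was quantified immunologically ex vivo. Activity was expressed as percentage of the same patient's pre-treatment biopsy.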

metastatic melanoma = conditions: phase II, AG014699 with TMZ, preliminary results; cited from earlier work
PARP [6] = target: T1, PARP; assay: PARP activity immunoassay ex vivo in peripheral blood lymphocytes
Procedure, shortened: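 Patients with solid tumours (part 1) got one IV dose of PARP inhibitor on day -7, then temozolomide 100 mg/m2/day x5 q28 days with the inhibitor, over 5 escalating dose levels. PBLs were sampled at baseline, end of infusion, 4-6 h and 24 h on days -7, 1 and 4 of cycle 1, plus day 8 at PID. PAR formation was quantified immunologically ex vivo. PID: maximal (≥50%) activity reduction at 24 h, with no gain over the preceding dose.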

SW620 tumours = conditions: most efficacious dose of AG014699 combined with TMZ; animals bearing SW620 tumours; cited from earlier work
[7] = Toxicity / dose limiting toxicity in phase I trial; type: in vivo, human; conditions: for dose recommended for future studies: combination, x5 every 28 days
advanced solid tumors = assay: Tumour response by RECIST in phase I patients; type: in vivo, human; conditions: AG014699 + TMZ
Procedure, shortened: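 Patients with advanced solid tumours received a daily 30 min IV infusion of test compound followed by oral temozolomide for 5 consecutive days, repeated every 28 days. Response was assessed by RECIST every 2 cycles, and patients completing 2 cycles were evaluable.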

[8] = cited from earlier work

CNCc1ccc(-c2[nH]c3cc(F)cc4c3c2CCNC4=O)cc1 [AG014447]
effect of TMZ on pharmacokinetics (interaction) ([1]; listed as AG-014447): no evidence that TMZ has an effect
mean terminal half-life (CV%) ([1]; mean for the treated population): 9.5 (50.4) hours
concentration in tumour biopsy homogenates, range [2]: 5-110 ng/g tumour protein

CNCc1ccc(-c2[nH]c3cc(F)cc4c3c2CCNC4=O)cc1 [AG014699]
mean increase in Comet tail size at 24 h vs 4 h ([3]; Day 1, PARP inhibitory doses (12-18 mg/m^2) with TMZ, p=0.03): 3%
mean decrease in Comet tail size at 24 h vs 4 h ([3]; Day 1, lower doses (1-8 mg/m^2) with TMZ): 8%
DNA single strand breaks (SSB) ([3]; all patients treated at PID): increases in DNA SSB
DNA damage in PBLs (Comet analysis) ([3]; patients treated with AG014699 and TMZ): evidence of DNA damage in all patients
xenograft PARP inhibition (PARP [4]): 50%
pharmacokinetic linearity ([1]; 1-18 mg/m^2, 30 minute IV infusion): linear
exposure (AUC0-24hr) in predicted extensive vs poor CYP2D6 metabolism ([1]; CYP2D6 genotype *4,*4 vs wild type/heterozygous): similar
effect of TMZ on pharmacokinetics (interaction) [1]: no interaction
t^1/2 mean ([1]; cohort 2, 699 dose 2 mg/m^2 (n=3), TMZ dose 100, day 1): 3.8 h
t^1/2 mean ([1]; cohort 2, 699 dose 2 mg/m^2 (n=3), TMZ dose 100, day 4): 8.0 h
t^1/2 mean ([1]; cohort 2, 699 dose 2 mg/m^2 (n=3), TMZ dose 100, day -7): 6.9 h
t^1/2 mean ([1]; cohort 3, 699 dose 4 mg/m^2 (n=3), TMZ dose 100, day 1): 10.6 h
t^1/2 mean ([1]; cohort 3, 699 dose 4 mg/m^2 (n=3), TMZ dose 100, day 4): 10.9 h
t^1/2 mean ([1]; cohort 3, 699 dose 4 mg/m^2 (n=3), TMZ dose 100, day -7): 23.2 h
t^1/2 mean ([1]; cohort 4, 699 dose 8 mg/m^2 (n=4), TMZ dose 100, day 1): 13.9 h
t^1/2 mean ([1]; cohort 4, 699 dose 8 mg/m^2 (n=4), TMZ dose 100, day 4): 18.3 h
t^1/2 mean ([1]; cohort 4, 699 dose 8 mg/m^2 (n=4), TMZ dose 100, day -7): 19.9 h
t^1/2 mean ([1]; cohort 5-8, 699 dose 12 mg/m^2 (n=12), TMZ dose 100-200, day 1): 15.0 h
t^1/2 mean ([1]; cohort 5-8, 699 dose 12 mg/m^2 (n=12), TMZ dose 100-200, day 4): 16.8 h
t^1/2 mean ([1]; cohort 5-8, 699 dose 12 mg/m^2 (n=12), TMZ dose 100-200, day -7): 11.5 h
t^1/2 mean ([1]; cohort 9, 699 dose 18 mg/m^2 (n=6), TMZ dose 200, day 1): 16.0 h
t^1/2 mean ([1]; cohort 9, 699 dose 18 mg/m^2 (n=6), TMZ dose 200, day 4): 15.2 h
t^1/2 mean ([1]; cohort 9, 699 dose 18 mg/m^2 (n=6), TMZ dose 200, day -7): 13.1 h
inter-subject variability of normalized AUC0-24h ([1]; normalized for actual dose and for mg/m^2 dose (both cases)): 54%
Mean tumor PARP inhibition (PARP [5]; at 5 hours): 92%
tumor PARP inhibition, range (PARP [5]; at 5 hours): 46 - 97%
PARP inhibition in paired tumour biopsies (PARP [5]; part 2, all biopsies, 12 and 18 mg/m^2): > 50%
partial response rate (metastatic melanoma): 17%
patients having stable disease for 6 months or more (metastatic melanoma): 17%
PBL PARP enzyme activity recovered, of baseline (PARP [6]; 12 mg/m^2/day, cycle 1 day 8, 72 hours after the last dose): ~50%
PARP inhibition in PBLs (PARP [6]; all AG014699 dose levels, at the end of infusion): > 90%
inhibition of PBL PARP activity (PARP [6]; at PID 12 mg/m^2): 74 -97%
PARP-inhibitory dose (PID) (PARP [6]; based on PBL (surrogate tissue) PARP inhibition, with TMZ 100 mg/m^2 daily x 5): 12 mg/m^2
recovery of PBL PARP activity over 24 hours (PARP [6]; doses above 8 mg/m^2): no recovery was observed
recovery of PBL PARP activity over 24 hours (PARP [6]; lower dose levels): recovery of enzyme activity over 24 hours
PARP-inhibitory dose (PID) (PARP [6]; part 1, 5 dose levels, TMZ 100 mg/m^2/day): 12 mg/m^2/day
antitumour efficacy (SW620 tumours): cures were seen
dose limiting toxicity observed ([7]; AG014699 18 mg/m^2/day given with TMZ 200 mg/m^2/day): Myelosuppression
DLTs and other grade 3/4 toxicity ([7]; Part 1 cohort 1, AG014699 1 mg/m^2 + TMZ 100 mg/m^2, 3 patients, 30 cycles): None
DLTs and other grade 3/4 toxicity ([7]; Part 1 cohort 2, AG014699 2 mg/m^2 + TMZ 100 mg/m^2, 4 patients, 11 cycles): None
DLTs and other grade 3/4 toxicity ([7]; Part 1 cohort 3, AG014699 4 mg/m^2 + TMZ 100 mg/m^2, 4 patients, 20 cycles): None
DLTs and other grade 3/4 toxicity ([7]; Part 1 cohort 4, AG014699 8 mg/m^2 + TMZ 100 mg/m^2, 4 patients, 5 cycles): None
DLTs and other grade 3/4 toxicity ([7]; Part 1 cohort 5, AG014699 12 mg/m^2 + TMZ 100 mg/m^2, 3 patients, 11 cycles): None
DLTs and other grade 3/4 toxicity ([7]; Part 2 cohort 6, AG014699 12 mg/m^2 + TMZ 135 mg/m^2, 3 patients, 6 cycles): None
DLTs and other grade 3/4 toxicity ([7]; Part 2 cohort 7, AG014699 12 mg/m^2 + TMZ 170 mg/m^2, 3 patients, 10 cycles): None
DLTs and other grade 3/4 toxicity ([7]; Part 2 cohort 8, AG014699 12 mg/m^2 + TMZ 200 mg/m^2, 3 patients, 16 cycles): None
Recommended dose ([7]; combination with temozolomide): 12 mg/m^2
dose recommended for future studies [7]: 12 mg/m^2/day
DLT ([7]; part 2, PARP inhibitory dose of AG014699 with 200 mg/m^2 temozolomide): without DLT
tolerability of the combination with temozolomide ([7]; patients, no toxic deaths): well tolerated
toxicity attributable to AG014699 alone ([7]; patients, single agent): No toxicity of any kind
tumour response in patients with metastatic melanoma (advanced solid tumors; no prior chemotherapy for melanoma): one documented complete and one partial response
tumour response in a patient with a desmoid tumour (advanced solid tumors; previously treated with surgery and imatinib): a further partial response

Cn1nnc2c(C(N)=O)ncn2c1=O [Temozolomide, reference compound]
tolerability ([8]; TMZ 200 mg/m^2/day): well tolerated
toxicity ([8]; TMZ 225 mg/m^2/day): significant myelosuppression
Recommended dose ([7]; combination with AG014699): 200 mg/m2
dose recommended for future studies [7]: 200 mg/m^2/day
